According to ChEMBL document CHEMBL6177937, “Design, synthesis, and biological evaluation of novel thiazole derivatives as PI3K/mTOR dual inhibitors” (RSC Med Chem, 2024):

How the values were obtained:
HL-60 [1] = assay: Induction of apoptosis in human HL-60 cells assessed as increase in total apoptotic cells measured after 24 hrs by Annexin-V/propidium iodide staining based flow cytometry relative to control; type: functional
NCI-H460 = assay: Growth inhibition of human NCI-H460 cells measured after 48 hrs by SRB assay; type: functional
Outline: (§1)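 NCI 60-line format with five concentrations (10-fold or ½-log serial dilutions) from DMSO stocks in medium with 50 μg/mL gentamicin. Cells preincubated 24 h, then exposed 48 h at 37°C, 5% CO2. Time-zero plates TCA-fixed. SRB absorbance read at 515 nm. GI50 taken from [(Ti−Tz)/(C−Tz)]×100 = 50. Out-of-range values are expressed as > or < the highest or lowest concentration tested.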

[2] = Selectivity index, ratio of IC50 for human PCS-800-017 cells to IC50 for human HL-60 cells; type: toxicity; details: PCS-800-017 cells and HL-60 cells, read-out: Ratio IC50
MDA-MB-231 = assay: Growth inhibition of human MDA-MB-231 cells measured after 48 hrs by SRB assay; type: functional; outline: as §1
NCI-H522 = assay: Growth inhibition of human NCI-H522 cells measured after 48 hrs by SRB assay; type: functional; outline: as §1
BT-549 = assay: Growth inhibition of human BT-549 cells measured after 48 hrs by SRB assay; type: functional; outline: as §1
UACC-62 = assay: Growth inhibition of human UACC-62 cells measured after 48 hrs by SRB assay; type: functional
Outline: (§2)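 NCI 60-line SRB screen: cells seeded […], grown 24 h at 37°C, 5% CO2, then exposed 48 h to five concentrations (10-fold or ½-log dilutions from DMSO stock). Adherent cells fixed with cold TCA (final 10%), suspension cells with 80% TCA (final 16%); SRB stained, read at 515 nm. GI50 from time-zero, control and treated absorbances.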

SF-539 = assay: Growth inhibition of human SF-539 cells measured after 48 hrs by SRB assay; type: functional; outline: as §2
UO-31 = assay: Growth inhibition of human UO-31 cells measured after 48 hrs by SRB assay; type: functional; details: for CC50: read-out: LC50 (the source's name); outline: as §2
786-0 = assay: Growth inhibition of human 786-0 cells measured after 48 hrs by SRB assay; type: functional; details: for CC50: read-out: LC50 (the source's name); outline: as §1
M14 = assay: Growth inhibition of human M14 cells measured after 48 hrs by SRB assay; type: functional; outline: as §1
SF-295 = assay: Growth inhibition of human SF-295 cells measured after 48 hrs by SRB assay; type: functional; details: for CC50: read-out: LC50 (the source's name); outline: as §2
HCT-116 = assay: Growth inhibition of human HCT-116 cells measured after 48 hrs by SRB assay; type: functional; outline: as §1
SK-MEL-28 = assay: Growth inhibition of human SK-MEL-28 cells measured after 48 hrs by SRB assay; type: functional; outline: as §2
NCI-H322M = assay: Growth inhibition of human NCI-H322M cells measured after 48 hrs by SRB assay; type: functional; outline: as §1
LOX IMVI = assay: Growth inhibition of human LOX IMVI cells measured after 48 hrs by SRB assay; type: functional; details: for CC50: read-out: LC50 (the source's name); outline: as §1
RXF 393 = assay: Growth inhibition of human RXF 393 cells measured after 48 hrs by SRB assay; type: functional; outline: as §2
SK-OV-3 = assay: Growth inhibition of human SK-OV-3 cells measured after 48 hrs by SRB assay; type: functional; outline: as §2
HOP-62 = assay: Growth inhibition of human HOP-62 cells measured after 48 hrs by SRB assay; type: functional; outline: as §1
IGROV-1 = assay: Growth inhibition of human IGROV-1 cells measured after 48 hrs by SRB assay; type: functional; outline: as §1
HL-60 [3] = assay: Induction of apoptosis in human HL-60 cells assessed as late apoptotic cells measured after 24 hrs by Annexin-V/propidium iodide staining based flow cytometry (reference value: 0.61%); type: functional
[4] = molecular target: Serine/threonine-protein kinase mTOR (Homo sapiens, UniProt P42345); assay: Inhibition of recombinant human N-terminal FLAG-tagged mTOR (1362 to end residues) expressed in baculovirus infected Sf21 insect cells using ULight-4E-BP1 as substrate measured after 30 mins by LANCE ultra assay
HL-60 [5] = assay: Induction of apoptosis in human HL-60 cells assessed as early apoptotic cells measured after 24 hrs by Annexin-V/propidium iodide staining based flow cytometry (reference value: 0.61%); type: functional
SN12C = assay: Growth inhibition of human SN12C cells measured after 48 hrs by SRB assay; type: functional; outline: as §2
NCI/ADR-RES = assay: Growth inhibition of human NCI/ADR-RES cells measured after 48 hrs by SRB assay; type: functional; outline: as §1
HCT-15 = assay: Growth inhibition of human HCT-15 cells measured after 48 hrs by SRB assay; type: functional; outline: as §1
OVCAR-3 = assay: Growth inhibition of human OVCAR-3 cells measured after 48 hrs by SRB assay; type: functional; outline: as §1
SNB-75 = assay: Growth inhibition of human SNB-75 cells measured after 48 hrs by SRB assay; type: functional; outline: as §2
[6] = Cytotoxicity against human PCS-800-017 cells assessed as reduction in cell viability measured after 24 hrs by MTT assay; type: toxicity, cell-based
Outline: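 MTT viability with 24 h incubation in 96-well plates. Five semi-log concentrations from 0.01 to 100 μM. Formazan absorbance read at 570 nm, with 690 nm background subtracted. Run in triplicate. IC50 obtained by sigmoidal dose-response fitting. Cells are leukemia HL-60(TB) and normal lymphocytes (PCS-800-017).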

T47D = assay: Growth inhibition of human T47D cells measured after 48 hrs by SRB assay; type: functional; outline: as §2
SF-268 = assay: Growth inhibition of human SF-268 cells measured after 48 hrs by SRB assay; type: functional; outline: as §2
DU-145 = assay: Growth inhibition of human DU-145 cells measured after 48 hrs by SRB assay; type: functional; outline: as §1
U-251 = assay: Growth inhibition of human U-251 cells measured after 48 hrs by SRB assay; type: functional; outline: as §2
HL-60 [7] = assay: Induction of apoptosis in human HL-60 cells assessed as increase in caspase-3 level measured after 24 hrs by ELISA relative to control

## CCOc1cc(/C=N/Nc2nc(-c3cccc([N+](=O)[O-])c3)cs2)ccc1O
HL-60 [1]
  fold change (FC): 23.07
NCI-H460
  GI50: 2.4 µM
  TGI: 5.81 µM
[2]
  selectivity ratio: 12.3
MDA-MB-231
  GI50: 1.78 µM
  TGI: 3.88 µM
NCI-H522
  GI50: 1.85 µM
  TGI: 4.21 µM
BT-549
  GI50: 2.84 µM
  TGI: 8.12 µM
UACC-62
  GI50: 2.39 µM
  TGI: 6.56 µM
SF-539
  GI50: 1.78 µM
  TGI: 4.15 µM
UO-31
  GI50: 2.29 µM
  TGI: 8.85 µM
  CC50: > 100 µM
786-0
  GI50: 2.75 µM
  TGI: 8.68 µM
  CC50: 81.8 µM
M14
  GI50: 1.85 µM
  TGI: 3.89 µM
SF-295
  GI50: 2 µM
  TGI: 4.28 µM
  CC50: 9.16 µM
HCT-116
  GI50: 2.34 µM
  TGI: 5.83 µM
SK-MEL-28
  GI50: 2.27 µM
  TGI: 5.97 µM
NCI-H322M
  GI50: 4.32 µM
  TGI: 16.9 µM
LOX IMVI
  GI50: 1.73 µM
  TGI: 3.59 µM
  CC50: 7.46 µM
RXF 393
  GI50: 1.89 µM
  TGI: 4.82 µM
SK-OV-3
  GI50: 3.36 µM
  TGI: 27.8 µM
HOP-62
  GI50: 2.51 µM
  TGI: 6.92 µM
IGROV-1
  GI50: 2.46 µM
  TGI: 7.23 µM
HL-60 [3]
  Activity: 16.27%
[4]
  IC50: 0.221 µM
HL-60 [5]
  Activity: 31.19%
SN12C
  GI50: 2.41 µM
  TGI: 9.9 µM
NCI/ADR-RES
  GI50: 2.72 µM
  TGI: 8.59 µM
HCT-15
  GI50: 2.86 µM
  TGI: 11.8 µM
OVCAR-3
  GI50: 2.31 µM
  TGI: 4.43 µM
SNB-75
  GI50: 2.72 µM
  TGI: 13.1 µM
[6]
  IC50 at 24 h: 28.6 µM
T47D
  GI50: 3.69 µM
  TGI: 16.3 µM
SF-268
  GI50: 3.45 µM
  TGI: 27.4 µM
DU-145
  GI50: 3.43 µM
  TGI: 11.6 µM
U-251
  GI50: 3.08 µM
  TGI: 14.1 µM
HL-60 [7]
  fold change (FC): 4.61

## O=[N+]([O-])c1cc(/C=N/Nc2nc(-c3ccc(Cl)cc3)cs2)ccc1Cl
HL-60 [1]
  fold change (FC): 19.9
NCI-H460
  GI50: 13.6 µM
  TGI: 26.5 µM
[2]
  selectivity ratio: 9.9
MDA-MB-231
  GI50: 17.4 µM
  TGI: 42.6 µM
NCI-H522
  GI50: 9.45 µM
  TGI: 67.6 µM
BT-549
  GI50: 14.5 µM
  TGI: 40.4 µM
UACC-62
  GI50: 11.1 µM
  TGI: 26 µM
SF-539
  GI50: 16.3 µM
  TGI: 31.1 µM
UO-31
  GI50: 8.46 µM
  TGI: 20.7 µM
  CC50: 45.5 µM
786-0
  GI50: 19.8 µM
  TGI: 61.3 µM
  CC50: > 100 µM
M14
  GI50: 17 µM
  TGI: 45.6 µM
SF-295
  GI50: 14.9 µM
  TGI: 28.3 µM
  CC50: 53.8 µM
HCT-116
  GI50: 16.3 µM
  TGI: 36.6 µM
SK-MEL-28
  GI50: 17.2 µM
  TGI: 46.4 µM
NCI-H322M
  GI50: 3.23 µM
  TGI: 13.7 µM
LOX IMVI
  GI50: 3.91 µM
  TGI: > 100 µM
  CC50: > 100 µM
RXF 393
  GI50: 11.9 µM
  TGI: 30.6 µM
SK-OV-3
  GI50: 21.8 µM
  TGI: 65 µM
HOP-62
  GI50: 8.87 µM
  TGI: 22.4 µM
IGROV-1
  GI50: 13.6 µM
  TGI: 37.4 µM
HL-60 [3]
  Activity: 17.92%
[4]
  IC50: 0.896 µM
HL-60 [5]
  Activity: 23.62%
SN12C
  GI50: 15.1 µM
  TGI: 61.5 µM
NCI/ADR-RES
  GI50: 16.8 µM
  TGI: 41.5 µM
HCT-15
  GI50: 13.1 µM
  TGI: 42.1 µM
OVCAR-3
  GI50: 1.73 µM
  TGI: 3.13 µM
SNB-75
  GI50: 14.8 µM
  TGI: 40.1 µM
[6]
  IC50 at 24 h: 22.7 µM
T47D
  GI50: 1.8 µM
  TGI: 3.81 µM
SF-268
  GI50: 8.44 µM
  TGI: 31.8 µM
DU-145
  GI50: 1.63 µM
  TGI: 3.07 µM
U-251
  GI50: 4.37 µM
  TGI: 17 µM
HL-60 [7]
  fold change (FC): 3.48
